# Assay results of several laboratories.
# Each line is one published result; the experiments were not run side by side.
# Target: Casein kinase I isoform epsilon (CSNK1E, Homo sapiens, UniProt P49674)
SMILES,test,conditions,measurement,value
Cn1c2c(Cl)c(Cl)ccc2c2cc(N)[nH]c(=O)c21,"thermal stability, DSF",10 µM,ΔTm,0.5 °C
CNCc1ccccc1-c1csc([C@H](C)Nc2nc(C)nc3cc(OC)c(OC)cc23)c1,"cell-free assay, competition with immobilised ligand",1 µM,remaining binding,91%
COc1cc2ncnc(Nc3ccc(Oc4ccccc4)c(C)c3C)c2cc1OC,"enzyme activity, inhibitor",1 µM,inhibition,0%
CCCS(=O)(=O)Nc1ccc(F)c(C(=O)c2c[nH]c3ncc(-c4ccc(Cl)cc4)cc23)c1F,"enzyme activity, inhibitor",1 µM,inhibition,< 10%
O=c1cc(-c2cccc3c2Sc2ccccc2S3)oc(N2CCOCC2)c1,"enzyme activity, inhibitor",0.5 µM,remaining activity,104%
O=C(NCCCNc1nc(Nc2cccc(NC(=O)N3CCCC3)c2)ncc1I)c1cccs1,"enzyme activity, inhibitor",1 µM,inhibition,-16%
O=C(N1CCS(=O)(=O)CC1)N1C[C@H](c2ccc(OC(F)(F)F)cc2)C[C@H](c2nc(C3CC3)no2)C1,"cell-free assay, competition with immobilised ligand",1 µM,remaining binding,100%
CC/C(=N\NC(=O)NCc1cccc(O)c1)c1ccc(O)c(C)c1O,"enzyme activity, inhibitor",0.1 µM,inhibition,3.6%
CCN1/C(=C/C(C)=O)Sc2ccc(OC)cc21,enzyme activity,0.5 µM,remaining activity,60.1%
CN(C)CC#Cc1ccc(OCCCc2sc(N3CCc4cccc(C(=O)Nc5nc6ccccc6s5)c4C3)nc2C(=O)O)c(F)c1,"cell-free assay, competition with immobilised ligand",1 µM,remaining binding,86%
Cn1c2c(Cl)c(Cl)ccc2c2cc[nH]c(=O)c21,"thermal stability, DSF",10 µM,ΔTm,1 °C
CN(C)C(=O)Cn1cc(-c2nc(C3(c4ccc(-c5cnc(N)nc5)cc4)CC3)no2)cn1,"cell-free assay, competition with immobilised ligand",1 µM,remaining binding,100%
COc1cc2ncnc(Nc3ccc(F)c(Cl)c3)c2cc1OCCCN1CCOCC1,enzyme activity,0.5 µM,remaining activity,106%
Cn1c2c(c3ccc(Cl)c(Cl)c31)C(C#N)C(C)(C)NC2=O (centres unmarked),"thermal stability, DSF",10 µM,ΔTm,1.3 °C
CCOC(=O)c1cc2cc(-c3cc(C(=O)NCc4ccc(C(=O)O)cc4)nn3C)ccc2[nH]1,"cell-free assay, competition with immobilised ligand",0.1 µM,remaining binding,100%
C[C@@H]1CCN(C(=O)CC#N)C[C@@H]1N(C)c1ncnc2[nH]ccc12,"enzyme activity, inhibitor",0.5 µM,remaining activity,101%
O=C(NS(=O)(=O)c1ccc(NCC2CCOCC2)c([N+](=O)[O-])c1)c1ccc(N2CCN(Cc3ccc(C(F)(F)F)cc3-c3ccc(Cl)cc3)CC2)cc1Oc1cnc2[nH]ccc2c1,"cell-free assay, competition with immobilised ligand",1 µM,remaining binding,95%
CCN(CC)CCNC(=O)c1c(C)[nH]c(/C=C2\C(=O)Nc3ccc(Cl)cc32)c1C,"enzyme activity, inhibitor",0.5 µM,remaining activity,46.7%
O=C(Nc1cnn(-c2csc(C(=O)NC3COC3)c2)c1)Nc1c(F)cccc1Cl,"enzyme activity, inhibitor",5 µM,remaining activity,88.6%
O=C1Nc2ccc(Cl)cc2C1=Cc1cc(Cl)c(O)c(Cl)c1,enzyme activity,0.5 µM,remaining activity,66.6%
CCS(=O)(=O)c1cc2cc(C[C@@](O)(CC(C)(C)c3ccc(F)cc3C(N)=O)C(F)(F)F)[nH]c2cn1,"cell-free assay, competition with immobilised ligand",1 µM,remaining binding,97%
Nc1nc(Nc2ccc(S(N)(=O)=O)cc2)nn1C(=O)c1c(F)cccc1F,cell-free assay,0.5 µM,remaining signal,96.9%
CC(C)(C)c1nc(-c2cccc(NS(=O)(=O)c3c(F)cccc3F)c2F)c(-c2ccnc(N)n2)s1,"enzyme activity, inhibitor, radiometric",1 µM,remaining activity,89%
